Reference: ChEMBL document CHEMBL1255487, “Preclinical evaluation of the antifolate QN254, 5-chloro- N'6'-(2,5-dimethoxy-benzyl)-quinazoline-2,4,6-triamine, as an antimalarial drug candidate” (Antimicrob Agents Chemother, 2010)

What was measured:
Plasmodium berghei [1] = assay: Antimalarial activity against Plasmodium berghei ANKA infected in NMRI mice (Mus musculus) assessed as cure rate at 15 mg/kg, perorally administered as single dose measured on day 3 postinfection; type: functional; details: route oral
Procedure, shortened: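 Female NMRI mice (20–22 g), 5 per group, infected intravenously with 0.2 ml of 1 × 10^8 parasitized erythrocytes/ml from a fresh donor mouse. Compound suspended in 0.5% carboxymethyl cellulose and given orally. Survival followed to day 30 post-infection; an animal was scored cured if it survived to day 30 without parasites.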

[2] = Binding affinity to recombinant Plasmodium falciparum V1/S DHFR S108N, N51I, C59R, I164L mutant by competitive binding assay; parameters: species or system V1S
[3] = Binding affinity to wild type Plasmodium falciparum DHFR by competitive binding assay
Plasmodium berghei [4] = assay: Antimalarial activity against Plasmodium berghei ANKA infected in NMRI mice (Mus musculus) assessed as reduction in parasitemia at 15 mg/kg, perorally administered as single dose measured on day 3 postinfection; type: functional; parameters: scale not given: the % may be the effect or the level left; details: route oral
Procedure, shortened: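 P. berghei ANKA given intravenously to groups of 5 female NMRI mice (20–22 g): 0.2 ml of 1 × 10^8 parasitized erythrocytes/ml from a donor mouse. Oral dosing in 0.5% carboxymethyl cellulose. Parasitemia counted by microscopy. Activity is the control-minus-treated parasitemia difference, expressed as percent of untreated controls.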

Plasmodium falciparum = assay: Antimalarial activity against pyrimethamine-resistant Plasmodium falciparum V1/S harboring S108N, N51I, C59R, I164L mutation in DHFR assessed as decrease in parasitaemia; type: functional, organism-based; details: V1S

`COc1ccc(OC)c(CNc2ccc3nc(N)nc(N)c3c2Cl)c1` showed an Activity (Plasmodium berghei [1]) of 0%, a Ki [2] of 0.58 nM and a Ki [3] of 0.39 nM. For the same molecule, the Activity (Plasmodium berghei [4]) was 73% and the IC50 (Plasmodium falciparum) was 7.61 nM.
